Data on 49 compounds can be found in ChEMBL document CHEMBL1121524, “Studies of hypolipidemic agents. 1. Synthesis and hypolipidemic activities of alkoxycinnamic acid derivatives” (1980).

Each structure is given as a SMILES string.

The species named for test [1] is Rattus norvegicus. Briefly: Tested for the hypolipidemic activity, expressed as percent decrease in Triglyceride in rat, at dosage of 100 mg for 3 days by Ryan and Rasho method. The test is classed as functional. The method, boiled down:
(§1)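 Male Sprague-Dawley rats, 4 weeks old, kept on CE-2 chow for at least 1 week, then grouped (generally five per group). Compound was mixed into CE-2 powder and fed ad libitum for the stated period; controls received plain CE-2 powder. Diet level is given as mg/100 g (mg%), about equal to mg/kg/day. Total serum triglyceride was measured by the Ryan and Rasho method and reported as percent depression versus control group mean. Significance was p < 0.05.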

The species named for test [2] is Rattus norvegicus. Kind of test: Tested for the hypolipidemic activity, expressed as percent decrease in serum cholesterol in rat, at dosage of 100 mg for 3 days by Zak et al method. The test is classed as functional. In short, it runs like this: (§2)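 Male Sprague-Dawley rats, 4 weeks old, kept on CE-2 chow for at least 1 week, then grouped (generally five per group). Compound was mixed into CE-2 powder and fed ad libitum for the stated period; controls received plain CE-2 powder. Diet level is given as mg/100 g (mg%), about equal to mg/kg/day. Total serum cholesterol was measured by the Zak et al. method and reported as percent depression versus control group mean. Significance was p < 0.05.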

Test [3] concerns Rattus norvegicus. Briefly: In vivo hypolipidemic activity, expressed as percent decrease in Triglyceride in rat, at dosage of 100 mg for 7 days. It counts as functional. In short, it runs like this:
as §1

The species entered for test [4] is Rattus norvegicus. Kind of test: Hypolipidemic activity, expressed as percent decrease in serum cholesterol in rat, at dosage of 100 mg for 7 days by Zak et al method. It counts as functional. In short, it runs like this:
as §2

Test [5] deals with Rattus norvegicus. Briefly: In vivo hypolipidemic activity, expressed as percent decrease in serum cholesterol in rat, at dosage of 20 mg for 7 days. The test is classed as functional. In short, it runs like this: as §2
For test [6], the system named is Rattus norvegicus. Briefly: In vivo hypolipidemic activity, expressed as percent decrease in serum triglyceride in rat, at dosage of 20 mg for 7 days.
The species entered for test [7] is Rattus norvegicus. Kind of test: Hypolipidemic activity expressed as percentage decrease in triglyceride in rat, at dosage of 50 mg for 7 days. The test is classed as functional. The method, boiled down: as §1
The species named for test [8] is Rattus norvegicus. Briefly: Tested for the hypolipidemic activity, expressed as percent decrease in serum cholesterol in rat, at dosage of 50 mg for 7 days. It counts as functional. The method, boiled down:
as §2

For test [9], the species on record is Rattus norvegicus. Kind of test: tested for the hypolipidemic activity, expressed as percent decrease in serum cholesterol in rat, at dosage of 10 mg for 7 days by Zak et al method. The test is classed as functional. In short, it runs like this: as §2
For test [10], the species on record is Rattus norvegicus. Briefly: tested for the hypolipidemic activity, expressed as percent decrease in Triglyceride in rat, at dosage of 10 mg for 7 days by Ryan and Rasho method. It counts as functional. In short, it runs like this: as §1

As to `CCCCCCCCCCCCCCCCOc1ccc(/C=C(\C)C(=O)OCCCO)cc1`, the results for the Decrease in test [1] and in test [2] were 43% and 6%, respectively.
For `CCCCOc1ccc(/C=C/C(=O)OCCO)cc1`, the Decrease in test [3] was found to be 26%; in test [4], 9%.
Take `C/C(=C\c1ccccc1)C(=O)OCC(O)CO` (stereo unspecified): the results for the Decrease in test [1] and in test [2] were 22% and 10%, respectively.
In the same order, the values of `CCCCCCCCCCCCCCCCOc1ccc(/C=C/C(=O)OCCOC(=O)/C=C/c2ccc(OCCCCCCCCCCCCCCCC)cc2)cc1` are -4% and 9%.
With `COc1ccc(/C=C/C(=O)OCCCl)cc1`, in [4], the Decrease turned out to be 0%.
As for `C=C(C)C(=O)OCCOC(=O)/C=C(\C)c1ccc(OCCCCCCCCCCCCCCCC)cc1`, the Decrease is listed as 12% in test [3] and 11% in test [4].
Turning to `CCCCCCCCCCCCCCCCOc1ccc(/C=C/C(=O)OCCCO)cc1`, the Decrease in [1] and in [2] was 16% each time.
Turning to `CCCCCCCCCCCCCCCCOc1ccc(/C=C/C(=O)OCCO)cc1`, the Decrease in test [3] is given as 57%; in test [4] it was 24%; in test [5], 18%; in test [6], 26%.
Regarding `CCCCCCCCCCCCCCCCOc1ccc(/C=C(\C)C(=O)O)cc1`, the Decrease in [7] is recorded as 25%; in test [5] it was 9%; in test [8], 17%; in test [6] it was 1%.
Regarding `C=COC(=O)/C=C/c1ccc(OCCCCCCCC)cc1`, the Decrease in [4] is -6%.
For the compound `C=C(C)C(=O)OCCOC(=O)/C=C/c1ccc(OCCCCCCCC)cc1`, the Decrease is -11% in [3] and 16% in [4].
Turning to `CCCCOc1ccc(/C=C/C(=O)OCCS(=O)(=O)[O-])cc1.[Na+]`, the Decrease in test [3] is listed as 9%; in test [4], -1%.
As for `C=CC(=O)OCCOC(=O)/C=C/c1ccc(OCCCCCCCCCCCCCCCC)cc1`, the Decrease in [4] was 6%.
`C=CCOc1ccc(/C=C/C(=O)OCC(O)CO)cc1` (stereo unspecified): the Decrease is -14% in [1] and 12% in test [2].
On to `O=C(/C=C/c1ccc(OCc2ccccc2)cc1)OCCCl`, for which the Decrease in [4] is -3%.
On to `CCCCCCCCCCCCCCOc1ccc(/C=C(\C)C(=O)O)cc1`, for which the Decrease in [3] came to 45%; in [7], 26%; in test [4], 16%; in [5], 12%; in [8], 17%; in test [6], 38%.
As for `C/C(=C\c1ccc(Oc2ccccc2)cc1)C(=O)OCCCl`, the Decrease is -6% in test [7], 15% in test [5], 14% in [8] and 22% in [6].
Take `CCCCCCCCCCCCCCCCOc1ccc(/C=C/C(=O)OCCBr)cc1`: the Decrease was 6% in test [3] and 7% in test [4].
`C=CCOc1ccc(/C=C/C(=O)OCCCl)cc1`: the Decrease is reported as 26% in test [3] and -9% in test [4].
Consider `C=C(C)C(=O)OCCOC(=O)/C=C/c1ccc(OCc2ccccc2)cc1`, for which the Decrease stood at 33% in test [3] and 13% in test [4].
`CCCCCCCCCCCCCCCCOc1ccc(/C=C(\C)C(=O)OCCO)cc1`: the results for the Decrease in test [1] and in test [2] were 59% and 13%, respectively.
As for `CCCCOc1ccc(/C=C/C(=O)OCCBr)cc1`, the Decrease was 26% in test [3] and 9% in test [4].
Taken in the same sequence, the figures for `CCCCOc1ccc(/C=C/C(=O)OCCN2CCCCC2)cc1.Cl` were 2% and 3%.
Take `CCCCCCCCCCCCCCOc1ccc(/C=C(\C)C(=O)OCC)cc1`: the Decrease in [7] was 34%; in test [5] it was 6%; in [8], 7%; in test [6] it was 37%.
For the compound `C/C=C/C(=O)OCCOC(=O)/C=C/c1ccc(OCCCCCCCCCCCCCCCC)cc1`, the Decrease is 11% in test [3] and 3% in [4].
`CCCCCCCCCCCCCCOc1ccc(/C=C(\C)C(=O)OCC(O)CO)cc1` (stereo in doubt; 97): the Decrease in test [3] stood at 52%; in test [7] it was 43%; in test [4] it was 45%; in [5] it was 14%; in [8], 25%; in [6] it was 33%.
For the compound `CCCCCCCCCCCCCCCCOc1ccc(/C=C/C(=O)OCCS(=O)(=O)[O-])cc1.[Na+]`, the results for the Decrease in test [3] and in [4] were 47% and 17%, respectively.
With `CCCCCCCCCCCCCCCCOc1ccc(/C=C(\C)C(=O)OCCS(=O)(=O)[O-])cc1.[Na+]`, the Decrease was 36% in test [1] and 8% in [2].
Turning to `CCCCCCCCCCCCCCCCOc1ccc(/C=C(\C)C(=O)OCC(O)CO)cc1` (stereo unspecified), the Decrease in test [1] was 68%; in [7] it was 28%; in test [2] it was 32%; in test [5], 11%; in test [8] it was 15%; in test [6], 5%.
For `C=C(C)C(=O)OCCOC(=O)/C=C/c1ccc(Oc2ccccc2)cc1`, the results for the Decrease in test [1] and in test [2] were -15% and 14%, respectively.
In the case of `CCCCCCCCOc1ccc(/C=C/C(=O)OCCCl)cc1`, the Decrease in test [4] came out at 5%.
As for `CCCCCCCCCCCCCCCCOc1ccc(/C=C(\C)C(=O)OCCCCl)cc1`, the Decrease in test [1] is recorded as 25%; in test [2] it was 17%.
With `CCOC(=O)C(C)(C)Oc1ccc(Cl)cc1` [CLOFIBRATE], the Decrease was 41% in test [3], 35% in test [7], 22% in [4] and 14% in test [8].
For `CCCCCCCCCCCCOc1ccc(/C=C(\C)C(=O)OCC(O)CO)cc1` (stereo unspecified), the Decrease was determined as 53% in [7]; 16% in [5]; 9% in test [9]; 10% in test [10]; 26% in test [8]; 33% in [6].
Consider `O=C(/C=C/c1ccc(Oc2ccccc2)cc1)OCCCl`, for which the Decrease in test [5] is 18%; in test [6] it was 21%.
Taken in the same sequence, the figures for `C/C(=C\c1ccc(Oc2ccccc2)cc1)C(=O)O` were 8% and 15%.
With `CCCCCCCCCCCCCCCCOc1ccc(/C=C/C(=O)OCCCCl)cc1`, the Decrease in [3] came out at 44%; in test [7], 48%; in [4], 22%; in test [5], 1%; in [8], 5%; in [6], 38%.
Turning to `CCCCCCCCCCCCCCOc1ccc(/C=C(\C)C(=O)OCCC(=O)OC)cc1`, the Decrease is recorded as 37% in test [7], -1% in [5], 30% in [8] and 7% in test [6].
In the case of `C/C(=C\c1ccc(Oc2ccccc2)cc1)C(=O)OCC(O)CO` (stereo unspecified), the Decrease in test [7] is 4%; in test [5] it was 7%; in test [8], 14%; in test [6] it was -1%.
Turning to `C=C(C)C(=O)OCCCOC(=O)/C=C/c1ccc(OCCCCCCCCCCCCCCCC)cc1`, the Decrease in [3] is reported as 0%; in test [4], 16%.
For `CCCCOc1ccc(/C=C/C(=O)OCCCl)cc1`, the Decrease was 26% in test [3] and 0% in [4].
As for `CCCCOc1ccc(/C=C/C(=O)OCCN2CCOCC2)cc1.Cl`, the Decrease in test [1] is listed as -32%; in test [2], -9%.
For `O=C(O)/C=C/c1ccc(Oc2ccccc2)cc1`, the Decrease was determined as 34% in test [7], 14% in test [5], 15% in test [8] and 14% in [6].
Regarding `O=C(/C=C/c1ccc(Oc2ccccc2)cc1)OCC(O)CO` (stereo unspecified), the Decrease in test [7] came to 29%; in [5], 15%; in test [8] it was 11%; in [6] it was 26%.
For the compound `CCCCCCCCCCCCCCCCCCOc1ccc(/C=C(\C)C(=O)OCCCCl)cc1`, the Decrease stood at 11% in [7] and 0% in [8].
In the case of `CCCCCCCCCCCCCOc1ccc(/C=C(\C)C(=O)OCC(O)CO)cc1` (stereo unspecified), the Decrease in [7] amounted to 53%; in [8] it was 30%.
As to `CCCCCCCCCCCCCCCCOc1ccc(/C=C/C(=O)OCCCOC(=O)/C=C/c2ccc(OCCCCCCCCCCCCCCCC)cc2)cc1`, the Decrease in [1] is reported as -2%; in test [2], 8%.
In the case of `CCCCCCCCCCCCCCOc1cccc(/C=C(\C)C(=O)O)c1`, the Decrease was -11% in [7] and -1% in test [8].
Taken in the same sequence, the figures for `CCCCCCCCCCCCCCCCOc1ccc(/C=C(\C)C(=O)OCC2COC(C)(C)O2)cc1` (stereo unspecified) were 3% and 1%.
